From ChEMBL document CHEMBL5126610, “Beyond Retigabine: Design, Synthesis, and Pharmacological Characterization of a Potent and Chemically Stable Neuronal Kv7 Channel Activator with Anticonvulsant Activity” (J Med Chem, 2022) come the findings set out here.

Active and inactive are the calls of the source. The calls are words filed in the database; no cut-off is given here.

The nature of data set [1]: Photo stability of compound in saline at 10 uM irradiated with UV for 3 hrs by HPLC analysis. The class given is physicochemical. The settings on record: buffer. Summed up: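 Compounds in DMSO diluted into buffered aqueous solution pH 7.4 to a final 10 µM. Irradiated in 1 cm quartz cells by a 150 W UV lamp at 20 cm for 3 h; dark controls held at 37 °C. Aliquots analysed by UHPLC on C18 with TFA water/ACN gradient: 220 nm for loss of parent, 550 nm for phenazine/phenazinium dimers.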

Data set [2] deals with T1, Voltage-gated potassium channel, KQT; KCNQ2(Kv7.2)/KCNQ3(Kv7.3) (Homo sapiens) (UniProt O43526+O43525). The data set can be described thus: Activation of Kv7.2/Kv7.3 channel (unknown origin) expressed in CHO cells assessed as leftward shift change in half activation potential at 1 uM measured after 24 hrs by whole cell patch clamp based electrophysiological method. As to conditions: filed as activator. (The patch-clamp technique gives a direct electrical read-out from membranes.)

Data set [3] addresses T1, Voltage-gated potassium channel, KQT; KCNQ2(Kv7.2)/KCNQ3(Kv7.3) (Homo sapiens). The data set can be described thus: Activation of Kv7.2/Kv7.3 channel (unknown origin) expressed in CHO cells at -80 mV measured after 24 hrs by whole cell patch clamp based electrophysiological method. As to conditions: filed as activator.
Data set [4] has as its system Mus musculus. In words: Anticonvulsant activity in PTZ induced C57BL/6 mouse acute seizure model assessed as seizure score at 3 mg/kg, ip pretreated for 30 mins followed by PTZ injection and measured upto 30 mins by Liittjohann's scale analysis. The class given is functional. As to conditions: time 60 min, 1 h. Summed up:
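Male C57Bl/6 mice given drug i.p. in saline with 2% Tween-20 and 2% PEG-400 (0.01 mL/g), 30 min before PTZ 100 mg/kg s.c. Observed in Plexiglass boxes for 30 min. Maximal severity scored on the revised Lüttjohann 9-point scale (0–8), latency to maximal seizure recorded. One-way ANOVA with Tukey.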

Data set [5] concerns the target T1, Voltage-gated potassium channel, KQT; KCNQ2(Kv7.2)/KCNQ3(Kv7.3) (Homo sapiens). The data set can be described thus: Activation of Kv7.2/Kv7.3 channel (unknown origin) expressed in CHO cells assessed as slope of fluorescent signal at 10 uM by FluxOR fluorescent dye based assay. The class given is cell-based. The settings on record: filed as activator. In outline: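 CHO clone stably expressing Kv7.2/Kv7.3 (PiggyBac, puromycin 4 µg/mL), seeded 1.6 × 10^4 cells/well on poly-D-lysine, assayed 24 h later. FluxOR II thallium flux, wash method, ex 485/em 520 nm. Tl+ stimulus buffer added after 5 s, read every 1 s for 50 s. Initial slope taken from 5–15 s. Vehicle 0.1% DMSO, 10 µM retigabine reference; only runs with Z' > 0.5 kept; ≥3 experiments.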

The nature of data set [6]: Toxicity in PTZ induced C57BL/6 mouse acute seizure model assessed as in mortality at 0.3 mg/kg, ip. In kind it is organism-based. As to conditions: in vivo. In outline:
(§1)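 Male C57Bl/6 mice were pretreated i.p. with drug in saline containing 2% Tween-20 and 2% PEG-400, 30 min before PTZ (100 mg/kg s.c.). Vehicle controls received the vehicle alone. Survival was recorded as animals alive at the end of the 60 min observation period after PTZ and expressed as percent (surviving/total) per group.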

Data set [7] has as its target T1, Voltage-gated potassium channel, KQT; KCNQ2(Kv7.2)/KCNQ3(Kv7.3) (Homo sapiens). In words: Activation of Kv7.2/Kv7.3 channel (unknown origin) expressed in CHO cells assessed as half activation potential measured after 24 hrs by whole cell patch clamp based electrophysiological method. As to conditions: filed as activator.
Data set [8] has as its system Mus musculus. The data set can be described thus: Anticonvulsant activity in PTZ induced C57BL/6 mouse acute seizure model assessed as seizure score at 0.3 mg/kg, ip pretreated for 30 mins followed by PTZ injection and measured upto 30 mins by Liittjohann's scale analysis. The class given is functional. The settings on record: time 60 min, 1 h. In outline:
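Male C57Bl/6 mice, drug in saline with 2% Tween-20 and 2% PEG-400, given i.p. at 0.01 mL/g 30 min before PTZ (100 mg/kg s.c. in saline). Animals watched in clear boxes for 30 min. Maximal severity was scored on the revised Lüttjohann 9-point scale (0 whisker trembling to 8 wild jumping). Group mean reported.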

The nature of data set [9]: Toxicity in PTZ induced C57BL/6 mouse acute seizure model assessed as mortality at 1 mg/kg, ip. The class given is organism-based. As to conditions: in vivo. In outline:
as §1

On to `CCCCCCCC(=O)Nc1ccc(NCc2ccc(C(F)(F)F)cc2)cc1N`, for which the Stability result in data set [1] is on record as “Stable”.
On to `CCOC(=O)Nc1ccc(NCc2ccc(C(F)(F)F)cc2)c(F)c1N`, for which the delta(V1/2) in data set [2] came out at 40 mV. In addition, in data set [3], the outcome was Active.
Regarding `CC(C)(C)CC(=O)Nc1ccc(NCc2ccc(C(F)(F)F)cc2)cc1N1CCCCC1`, the Stability result in data set [1] is given as “Unstable”.
Same read-out and setting: with `CCCCCCC(=O)Nc1ccc(NCc2ccccc2F)cc1N` the entry was “Stable”.
The same measure, in the same setting: with `CC(C)(C)CC(=O)Nc1ccc(NCc2ccc(C(F)(F)F)cc2)cc1N1CCCC1` the entry was “Unstable”.
Still for that read-out and setting: the same measure for `CC(C)(C)CC(=O)Nc1ccc(NCc2c(F)cccc2F)cc1N`: “Stable”.
Consider `O=C1c2ccccc2C(Cc2ccncc2)(Cc2ccncc2)c2ccccc21`, for which, in the data set with Mus musculus [4], the Activity was 7.3.
With `CCOC(=O)Nc1ccc(NCc2ccc(F)cc2)cc1N`, the result in [3] was Active.
With `CCCCCCC(=O)Nc1ccc(CCc2ccc(C(F)(F)F)cc2)cc1N`, the Activity in [5] was found to be 0.0087.
On to `CCCCCCC(=O)Nc1ccc(NCc2ccccc2)cc1N`, for which the Stability entry in [1] is given as “Stable”.
The same measure, in the same setting: the same measure for `Nc1cc(NCc2ccc(C(F)(F)F)cc2)ccc1NC(=O)CCC1CCCCC1`: “Stable”; for `CC(C)(C)CC(=O)Nc1ccc(NCc2ccc(C(F)(F)F)cc2)cc1N`: “Stable”; for `CCCCCCC(=O)Nc1ccc(NCc2ccc(C(F)(F)F)cc2)cc1N`: “Stable”.
Consider `CC(C)(C)CC(=O)Nc1ccc(NCc2ccc(C(F)(F)F)cc2)c(F)c1N`, for which the Activity in data set [6] was found to be 87%; in the data set with Mus musculus [8], 6; in data set [9], 100%. Besides, the V1/2 in [7] is -30.2 mV. Further, the result in data set [3] was Active.
